Experimental data reported in ChEMBL document CHEMBL1641497, “A potent and selective indole N-type calcium channel (Ca(v)2.2) blocker for the treatment of pain” (Bioorg Med Chem Lett, 2011).
Calls of active or inactive are those of the source. The calls are words filed in the database; no cut-off is given here.

What was measured:
Rattus norvegicus [1] = test: Antinociceptive activity in rat assessed as reversal of complete Freund's adjuvant-induced pain at 3 mg/kg, po after 1 hr; type: functional
Outline: (§1)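 Rat CFA-induced inflammatory pain model, oral dosing. Mechanical allodynia assessed by paw pressure and expressed as % reversal. Plasma and brain drug levels measured at 3 h post-dose.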

Brain = test: Drug level in rat brain at 3 mg/kg, iv; type: ADME, organism-based; parameters: dose 3 mg/kg, route intravenous; conditions: in vivo, read-out: Drug uptake
Outline: (§2)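 Rat Rotarod motor coordination test after IV doses of 3 and 10 mg/kg. Plasma and brain drug concentrations determined alongside coordination impairment.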

[2] = Plasma concentration in rat spinal nerve ligation model at 30 mg/kg, po after 1 hrs; type: ADME, organism-based; parameters: dose 30 mg/kg, route oral; conditions: read-out: Activity
Outline: (§3)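 Rat spinal nerve ligation neuropathic pain model, oral dosing. Read-out is % reversal of mechanical allodynia. Plasma and brain drug levels measured at 1 h. An efficacious (EC50) plasma exposure was derived.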

Rattus norvegicus [3] = test: Antiallodynic activity in rat spinal nerve ligation model of neuropathic pain assessed as reversal of mechanical allodynia at 30 mg/kg, po after 8 hrs; type: functional; outline: as §3
Cytochrome P450 3A4 = Cytochrome P450 3A4 (Homo sapiens, UniProt P08684); test: Inhibition of CYP3A4; type: ADME
Cytochrome P450 3A4, sequence (P08684 whole entry): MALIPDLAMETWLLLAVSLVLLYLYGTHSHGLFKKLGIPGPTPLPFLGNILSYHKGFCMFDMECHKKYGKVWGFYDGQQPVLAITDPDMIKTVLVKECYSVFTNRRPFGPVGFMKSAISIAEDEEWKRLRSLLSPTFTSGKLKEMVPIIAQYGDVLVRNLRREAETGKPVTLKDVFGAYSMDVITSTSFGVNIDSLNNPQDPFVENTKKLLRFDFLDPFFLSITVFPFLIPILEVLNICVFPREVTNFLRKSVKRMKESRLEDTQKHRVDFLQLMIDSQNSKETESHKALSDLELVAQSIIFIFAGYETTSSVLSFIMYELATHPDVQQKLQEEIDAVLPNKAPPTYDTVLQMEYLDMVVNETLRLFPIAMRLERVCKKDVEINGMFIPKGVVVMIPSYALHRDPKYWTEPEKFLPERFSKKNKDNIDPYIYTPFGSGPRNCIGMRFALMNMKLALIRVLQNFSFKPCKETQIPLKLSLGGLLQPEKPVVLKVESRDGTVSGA

[4] = Drug level in spinal nerve ligation model rat brain at 30 mg/kg, po after 1 hrs; type: ADME, organism-based; parameters: dose 30 mg/kg, route oral; conditions: read-out: Activity; outline: as §3
Canis familiaris [5] = test: Dose normalized AUC in dog at 1 mg/kg, iv and 3 mg/kg, po; type: ADME, organism-based, Canis lupus familiaris; conditions: in vivo
Outline: (§4)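 Dog PK with 1.0 mg/kg IV and 3.0 mg/kg PO doses, based on plasma analysis. Parameters: dose-normalized AUC (μM h kg/mg), plasma clearance (mL/min/kg), T1/2 (h) and oral bioavailability (%).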

[6] = Plasma concentration in rat at 30 mg/kg, po after 3 hrs; type: ADME, organism-based; parameters: dose 30 mg/kg, route oral; conditions: read-out: Activity; outline: as §1
Cytochrome P450 2C9 = Cytochrome P450 2C9 (Homo sapiens, UniProt P11712); test: Inhibition of CYP2C9; type: ADME
Cytochrome P450 2C9, sequence (P11712 whole entry): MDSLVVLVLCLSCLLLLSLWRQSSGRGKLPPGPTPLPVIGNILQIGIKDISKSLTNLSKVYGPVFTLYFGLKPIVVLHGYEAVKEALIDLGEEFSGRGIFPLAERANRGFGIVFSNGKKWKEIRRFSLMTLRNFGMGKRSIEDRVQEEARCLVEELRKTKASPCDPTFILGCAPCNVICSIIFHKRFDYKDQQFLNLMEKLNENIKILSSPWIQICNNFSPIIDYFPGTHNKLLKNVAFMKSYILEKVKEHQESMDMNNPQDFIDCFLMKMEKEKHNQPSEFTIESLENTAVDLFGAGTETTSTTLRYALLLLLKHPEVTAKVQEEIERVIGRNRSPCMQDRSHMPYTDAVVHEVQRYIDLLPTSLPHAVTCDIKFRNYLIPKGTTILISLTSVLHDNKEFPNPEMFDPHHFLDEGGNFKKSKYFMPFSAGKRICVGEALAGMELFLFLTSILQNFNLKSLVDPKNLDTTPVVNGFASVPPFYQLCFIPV

Cytochrome P450 2D6 = Cytochrome P450 2D6 (Homo sapiens, UniProt P10635); test: Inhibition of CYP2D6; type: ADME
Cytochrome P450 2D6, sequence (P10635 whole entry): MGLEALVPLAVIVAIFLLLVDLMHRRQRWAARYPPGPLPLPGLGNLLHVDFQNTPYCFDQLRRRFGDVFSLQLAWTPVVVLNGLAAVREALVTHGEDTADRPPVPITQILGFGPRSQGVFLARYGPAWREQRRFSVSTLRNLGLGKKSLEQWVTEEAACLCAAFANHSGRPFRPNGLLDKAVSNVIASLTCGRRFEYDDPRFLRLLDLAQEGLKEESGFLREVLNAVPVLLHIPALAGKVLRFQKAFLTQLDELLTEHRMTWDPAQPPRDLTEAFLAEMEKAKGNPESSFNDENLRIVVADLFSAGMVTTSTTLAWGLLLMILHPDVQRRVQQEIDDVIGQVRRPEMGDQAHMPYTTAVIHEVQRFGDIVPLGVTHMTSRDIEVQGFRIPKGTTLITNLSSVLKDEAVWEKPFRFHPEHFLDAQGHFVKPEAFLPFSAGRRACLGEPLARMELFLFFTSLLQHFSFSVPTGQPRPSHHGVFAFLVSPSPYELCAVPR

Canis familiaris [7] = species on record: Canis familiaris; test: Cardiotoxicity in dog assessed as reduction in heart rate at maximal plasma exposure; type: toxicity, organism-based, Canis lupus familiaris; parameters: scale not given: the % may be the effect or the level left
Outline: (§5)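 Barbiturate-anesthetized, ventilated dogs given rising IV doses of 1, 3 and 10 mg/kg. Mean arterial pressure and heart rate recorded against plasma drug concentration.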

[8] = target: T1, Nuclear receptor subfamily 1 group I member 2 (Homo sapiens, UniProt O75469); test: Activity at PXR by induction assay
T1 sequence (O75469 whole entry): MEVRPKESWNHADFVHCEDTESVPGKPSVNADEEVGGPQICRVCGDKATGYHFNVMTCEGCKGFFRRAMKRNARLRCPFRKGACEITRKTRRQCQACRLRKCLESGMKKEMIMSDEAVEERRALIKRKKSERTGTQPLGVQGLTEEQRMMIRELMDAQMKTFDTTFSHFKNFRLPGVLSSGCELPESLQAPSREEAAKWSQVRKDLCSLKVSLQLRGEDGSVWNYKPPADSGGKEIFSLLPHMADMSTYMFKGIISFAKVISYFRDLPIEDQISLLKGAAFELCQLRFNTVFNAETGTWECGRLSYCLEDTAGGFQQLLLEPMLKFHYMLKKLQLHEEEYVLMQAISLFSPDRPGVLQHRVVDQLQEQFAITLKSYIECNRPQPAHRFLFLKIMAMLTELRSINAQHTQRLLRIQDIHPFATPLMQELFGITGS

Rattus norvegicus [9] = test: Antinociceptive activity in rat assessed as reversal of complete Freund's adjuvant-induced pain at 10 mg/kg, po after 3 hrs; type: functional; outline: as §1
Rattus norvegicus [10] = test: Antinociceptive activity in rat assessed as reversal of complete Freund's adjuvant-induced pain at 3 mg/kg, po after 8 hrs; type: functional; outline: as §1
Rattus norvegicus [11] = test: Antinociceptive activity in rat assessed as reversal of complete Freund's adjuvant-induced pain at 10 mg/kg, po after 8 hrs; type: functional; outline: as §1
Rattus norvegicus [12] = test: Antinociceptive activity in rat assessed as reversal of complete Freund's adjuvant-induced pain at 30 mg/kg, po after 8 hrs; type: functional; outline: as §1
[13] = Volume of distribution at steady state in rat at 1 mg/kg, iv and 3 mg/kg, po; type: ADME, organism-based; conditions: in vivo, read-out: Vdss
Outline: (§6)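 Rat PK with 1.0 mg/kg IV and 3.0 mg/kg PO doses, based on plasma analysis. Parameters: Cmax, dose-normalized AUC (μM h kg/mg), plasma clearance (mL/min/kg), Vdss (L/kg), T1/2 (h) and oral bioavailability (%).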

[14] = Metabolic stability in human liver microsomes assessed as compound remaining after 60 mins; type: ADME, Microsome; conditions: read-out: Stability
Outline: (§7)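 Compounds incubated with human or rat liver microsomes for 60 min. Read-out is the percent of parent compound remaining.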

Rattus norvegicus [15] = test: Antiallodynic activity in rat spinal nerve ligation model of neuropathic pain assessed as reversal of mechanical allodynia at 10 mg/kg, po after 1 hr; type: functional; outline: as §3
[16] = Plasma clearance in dog at 1 mg/kg, iv and 3 mg/kg, po; type: ADME, organism-based, Canis lupus familiaris; outline: as §4
Canis familiaris [17] = species on record: Canis familiaris; test: Cardiotoxicity in dog assessed as reduction in mean arterial pressure at >2 uM plasma concentration; type: toxicity, organism-based, Canis lupus familiaris; outline: as §5
Rattus norvegicus [18] = test: Antiallodynic activity in rat spinal nerve ligation model of neuropathic pain assessed as reversal of mechanical allodynia at 30 mg/kg, po after 3 hrs; type: functional; outline: as §3
Rattus norvegicus [19] = test: Antinociceptive activity in rat assessed as reversal of complete Freund's adjuvant-induced pain at 30 mg/kg, po after 3 hrs; type: functional; outline: as §1
[20] = Drug level in rat brain at 30 mg/kg, po after 3 hrs; type: ADME, organism-based; parameters: dose 30 mg/kg, route oral; conditions: read-out: Activity; outline: as §1
[21] = Plasma clearance in rat at 1 mg/kg, iv and 3 mg/kg, po; type: ADME, organism-based; outline: as §6
Rattus norvegicus [22] = species on record: Rattus norvegicus; test: Antiallodynic activity in rat spinal nerve ligation model of neuropathic pain assessed as reversal of mechanical allodynia at 0.44 uM plasma concentration; type: functional, organism-based; outline: as §3
Rattus norvegicus [23] = test: Antiallodynic activity in rat spinal nerve ligation model of neuropathic pain assessed as reversal of mechanical allodynia at 30 mg/kg, po after 1 hr; type: functional; outline: as §3
[24] = Half life in rat at 1 mg/kg, iv and 3 mg/kg, po; type: ADME, organism-based; conditions: in vivo; outline: as §6
Rattus norvegicus [25] = species on record: Rattus norvegicus; test: Neurotoxicity in rat assessed as impairment of motor coordination at 1.9 uM plasma concentration by rotarod test; type: toxicity, organism-based; conditions: in vivo; outline: as §2
Rattus norvegicus [26] = species on record: Rattus norvegicus; test: Neurotoxicity in rat assessed as impairment of motor coordination at 8 uM plasma concentration by rotarod test; type: toxicity, organism-based; conditions: in vivo; outline: as §2
[27] = Oral bioavailability in dog at 3 mg/kg; type: ADME, organism-based, Canis lupus familiaris; conditions: in vivo
Rattus norvegicus [28] = test: Antinociceptive activity in rat assessed as reversal of complete Freund's adjuvant-induced pain at 3 mg/kg, po after 3 hrs; type: functional; outline: as §1
Rattus norvegicus [29] = test: Antiallodynic activity in rat spinal nerve ligation model of neuropathic pain assessed as reversal of mechanical allodynia at 10 mg/kg, po after 3 hrs; type: functional; outline: as §3
[30] = Cmax in rat at 1 mg/kg, iv and 3 mg/kg, po; type: ADME, organism-based; conditions: in vivo; outline: as §6
[31] = Oral bioavailability in rat at 3 mg/kg; type: ADME, organism-based; conditions: in vivo; outline: as §6
Rattus norvegicus [32] = test: Antinociceptive activity in rat assessed as reversal of complete Freund's adjuvant-induced pain at 30 mg/kg, po after 1 hr; type: functional; outline: as §1
[33] = Half life in dog at 1 mg/kg, iv and 3 mg/kg, po; type: ADME, organism-based, Canis lupus familiaris; conditions: in vivo; outline: as §4
Rattus norvegicus [34] = species on record: Rattus norvegicus; test: Neurotoxicity in rat assessed as impairment of motor coordination at 6 uM brain concentration by rotarod test; type: toxicity, organism-based; conditions: in vivo; outline: as §2
Rattus norvegicus [35] = test: Dose normalized AUC in rat at 1 mg/kg, iv and 3 mg/kg, po; type: ADME, organism-based; conditions: in vivo; outline: as §6
[36] = target: Cav1.2 (voltage-dependent L-type calcium channel subunit alpha-1C) (Homo sapiens, UniProt Q13936); test: Blockade of Cav1.2 channel at 10 uM by fluorescent calcium-influx assay
Cav1.2 (voltage-dependent L-type calcium channel subunit alpha-1C), sequence (Q13936 whole entry): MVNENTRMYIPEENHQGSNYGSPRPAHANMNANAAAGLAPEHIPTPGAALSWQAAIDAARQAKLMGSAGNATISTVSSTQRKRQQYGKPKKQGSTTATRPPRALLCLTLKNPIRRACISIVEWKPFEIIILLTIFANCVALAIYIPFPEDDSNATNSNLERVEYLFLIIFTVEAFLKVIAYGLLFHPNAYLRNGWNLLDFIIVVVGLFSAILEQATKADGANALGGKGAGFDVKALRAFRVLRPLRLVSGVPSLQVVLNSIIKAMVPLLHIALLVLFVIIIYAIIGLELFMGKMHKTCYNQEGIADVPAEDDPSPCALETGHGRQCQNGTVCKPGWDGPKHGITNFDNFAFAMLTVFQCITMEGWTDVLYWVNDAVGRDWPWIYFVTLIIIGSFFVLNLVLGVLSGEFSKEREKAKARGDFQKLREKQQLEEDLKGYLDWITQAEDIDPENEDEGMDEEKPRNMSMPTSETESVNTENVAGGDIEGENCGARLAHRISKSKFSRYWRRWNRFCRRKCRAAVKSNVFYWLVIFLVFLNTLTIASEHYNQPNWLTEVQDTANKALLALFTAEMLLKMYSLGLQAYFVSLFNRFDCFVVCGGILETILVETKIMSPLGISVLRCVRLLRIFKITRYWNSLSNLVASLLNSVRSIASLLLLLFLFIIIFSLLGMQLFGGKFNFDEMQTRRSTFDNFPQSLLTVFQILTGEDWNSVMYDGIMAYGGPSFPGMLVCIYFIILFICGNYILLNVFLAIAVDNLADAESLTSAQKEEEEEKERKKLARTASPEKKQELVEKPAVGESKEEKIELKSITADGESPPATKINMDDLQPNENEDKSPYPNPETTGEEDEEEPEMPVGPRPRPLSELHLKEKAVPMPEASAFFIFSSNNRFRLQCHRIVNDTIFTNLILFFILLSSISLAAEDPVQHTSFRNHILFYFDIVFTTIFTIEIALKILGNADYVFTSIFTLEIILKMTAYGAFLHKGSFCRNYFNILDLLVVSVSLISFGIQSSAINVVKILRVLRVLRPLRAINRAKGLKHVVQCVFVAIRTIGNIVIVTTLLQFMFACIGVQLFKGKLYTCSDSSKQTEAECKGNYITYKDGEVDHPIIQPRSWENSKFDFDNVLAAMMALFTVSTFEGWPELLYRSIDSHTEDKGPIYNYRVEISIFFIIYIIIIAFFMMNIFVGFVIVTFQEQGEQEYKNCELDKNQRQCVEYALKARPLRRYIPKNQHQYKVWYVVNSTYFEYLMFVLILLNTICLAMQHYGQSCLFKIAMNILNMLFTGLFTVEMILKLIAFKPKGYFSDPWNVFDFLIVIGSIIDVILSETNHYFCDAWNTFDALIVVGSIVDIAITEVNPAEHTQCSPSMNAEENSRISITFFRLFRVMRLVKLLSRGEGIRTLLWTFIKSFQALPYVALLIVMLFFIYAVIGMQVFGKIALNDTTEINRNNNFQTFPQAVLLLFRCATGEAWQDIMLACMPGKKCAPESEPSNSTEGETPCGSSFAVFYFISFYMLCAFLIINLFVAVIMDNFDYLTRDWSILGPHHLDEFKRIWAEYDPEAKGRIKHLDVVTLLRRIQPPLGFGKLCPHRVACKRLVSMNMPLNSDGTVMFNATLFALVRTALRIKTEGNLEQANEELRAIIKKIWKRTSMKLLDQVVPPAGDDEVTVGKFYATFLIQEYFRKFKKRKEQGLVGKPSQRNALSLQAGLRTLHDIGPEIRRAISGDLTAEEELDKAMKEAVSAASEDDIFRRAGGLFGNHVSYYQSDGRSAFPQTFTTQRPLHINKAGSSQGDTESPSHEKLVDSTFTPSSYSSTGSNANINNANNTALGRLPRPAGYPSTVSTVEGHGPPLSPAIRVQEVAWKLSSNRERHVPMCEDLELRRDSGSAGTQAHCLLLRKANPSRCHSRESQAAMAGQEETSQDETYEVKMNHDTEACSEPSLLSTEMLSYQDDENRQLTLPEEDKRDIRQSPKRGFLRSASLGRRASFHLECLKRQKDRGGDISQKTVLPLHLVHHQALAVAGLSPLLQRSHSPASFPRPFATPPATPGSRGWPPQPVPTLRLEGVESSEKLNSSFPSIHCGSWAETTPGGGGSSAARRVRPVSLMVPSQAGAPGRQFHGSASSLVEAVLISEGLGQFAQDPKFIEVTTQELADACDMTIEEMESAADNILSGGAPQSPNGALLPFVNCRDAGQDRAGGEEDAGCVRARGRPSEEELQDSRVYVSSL
Outline: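 Cav1.2 (L-type) channel block measured with a fluorescent calcium-influx FLIPR assay. Results are reported as % inhibition at 10 μM test concentration.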

Plasma = test: Plasma concentration in rat at 3 mg/kg, iv; type: ADME, organism-based; parameters: dose 3 mg/kg, route intravenous; conditions: in vivo, read-out: Drug uptake; outline: as §2
Rattus norvegicus [37] = test: Antiallodynic activity in rat spinal nerve ligation model of neuropathic pain assessed as reversal of mechanical allodynia at 10 mg/kg, po after 8 hrs; type: functional; outline: as §3
Rattus norvegicus [38] = test: Antinociceptive activity in rat assessed as reversal of complete Freund's adjuvant-induced pain at 10 mg/kg, po after 1 hr; type: functional; outline: as §1
[39] = Metabolic stability in rat liver microsomes assessed as compound remaining after 60 mins; type: ADME, Microsome; conditions: read-out: Stability; outline: as §7
Rattus norvegicus [40] = species on record: Rattus norvegicus; test: Neurotoxicity in rat assessed as impairment of motor coordination at 1.4 uM brain concentration by rotarod test; type: toxicity, organism-based; conditions: in vivo; outline: as §2

- concentration (Brain): 1400 nM
- concentration at 1 h [2]: 410 nM
- IC50 (Cytochrome P450 3A4): > 10 µM
- concentration at 1 h [4]: 260 nM
- AUC (Canis familiaris [5]): 1.02 µM·kg·h/mg
- concentration at 3 h [6]: 750 nM
- IC50 (Cytochrome P450 2C9): > 10 µM
- IC50 (Cytochrome P450 2D6): > 10 µM
- EC50 [8]: > 30 µM
- Vd [13]: 5.1 L/kg
- remaining at 1 h [14]: 20%
- clearance [16]: 5.6 mL/min/kg
- concentration at 3 h [20]: 170 nM
- clearance [21]: 64 mL/min/kg
- half-life [24]: 84 min
- bioavailability [27]: 18%
- Cmax [30]: 290 nM
- bioavailability [31]: 68%
- half-life [33]: 276 min
- AUC (Rattus norvegicus [35]): 0.34 µM·kg·h/mg
- concentration (Plasma): 1900 nM
- remaining at 1 h [39]: 20%
Compound: CC(C)(C)NC(=O)Cn1c(-c2ccc(OC(F)(F)F)cc2)cc2cc(C(C)(C)C(=O)NC(C)(C)C)ccc21
- Activity (Rattus norvegicus [1]): 36%
- Activity (Rattus norvegicus [3]): 27%
- Activity (Canis familiaris [7]): 32%
- Activity (Rattus norvegicus [9]): 52%
- Activity (Rattus norvegicus [10]): 17%
- Activity (Rattus norvegicus [11]): 22%
- Activity (Rattus norvegicus [12]): 32%
- Activity (Rattus norvegicus [15]): 45%
- Activity (Canis familiaris [17]): Toxic
- Activity (Rattus norvegicus [18]): 50%
- Activity (Rattus norvegicus [19]): 68%
- Activity (Rattus norvegicus [22]): Active
- Activity (Rattus norvegicus [23]): 68%
- Activity (Rattus norvegicus [25]): Non-toxic
- Activity (Rattus norvegicus [26]): Toxic
- Activity (Rattus norvegicus [28]): 37%
- Activity (Rattus norvegicus [29]): 47%
- Activity (Rattus norvegicus [32]): 66%
- Activity (Rattus norvegicus [34]): Toxic
- inhibition at 10 µM [36]: 85%
- Activity (Rattus norvegicus [37]): 14%
- Activity (Rattus norvegicus [38]): 57%
- Activity (Rattus norvegicus [40]): Non-toxic
